Among the data in ChEMBL document CHEMBL4033621, “Design, synthesis and biological evaluation of new pyrazolyl-ureas and imidazopyrazolecarboxamides able to interfere with MAPK and PI3K upstream signaling involved in the angiogenesis” (Eur J Med Chem, 2017) are Activity values, retold here.

Calls of active or inactive are those of the source. The rule behind the calls is not given here.

For experiment [1], the species on record is Homo sapiens. In words: Effect on VEGF-stimulated MAPK signaling pathway in HUVEC assessed as p38 MAPK phosphorylation level at 20 uM pretreated for 10 mins followed by VEGF stimulation and subsequent compound addition measured after 20 mins by Western blot analysis relative to control. Summed up: (§1)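 HUVEC grown to confluence in M199 with 10% FCS, ECGS, heparin, hydrocortisone, then starved ≥4 h in medium alone. Pre-incubated 10 min at 37°C with compound 20 µM in DMSO, then VEGF 50 ng/mL plus compound for 20 min. Lysates (30 µg) immunoblotted for phospho-ERK1/2, phospho-p38MAPK or phospho-Akt, with tubulin as loading control. ECL detection, densitometry. Results given relative to VEGF+DMSO on the same blot (100%), ≥2 independent experiments.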
On the technique in general: Immunoblotting shows a protein as a band on a membrane.

For experiment [2], the species on record is Homo sapiens. In words: Effect on VEGF-stimulated PI3K signaling pathway in HUVEC assessed as AKT phosphorylation level at 20 uM pretreated for 10 mins followed by VEGF stimulation and subsequent compound addition measured after 20 mins by Western blot analysis relative to control. A digest of the protocol:
as §1

Another experiment relates to HUVEC. In words: Antimigratory activity against VEGF-stimulated HUVEC at 20 uM measured up to 15 hrs in presence of CMFDA probe by microscopy-based wound healing assay. The format is functional, cell-based. As to conditions: Homo sapiens. A digest of the protocol: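 Confluent HUVEC (48 h growth) labelled with CMFDA (1:5000 of 10 mM stock), scratched with sterile tip, washed with PBS, then given VEGF 50 ng/mL plus compound 20 µM (DMSO control). Wounds imaged at 0 and 15 h by microscopy. Colonized area = area 0 h − area 15 h, expressed as percent of control set at 100%.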

Experiment [3] is filed under the species Homo sapiens. In words: Effect on VEGF-stimulated MAPK signaling pathway in HUVEC assessed as ERK1/2 phosphorylation level at 20 uM pretreated for 10 mins followed by VEGF stimulation and subsequent compound addition measured after 20 mins by Western blot analysis relative to control. Summed up: as §1

For `CC(C)(C)c1cc2n(n1)CC(c1ccccc1)N2C(=O)Nc1ccc(F)cc1` (stereo not given), the outcome in the experiment listed under Homo sapiens [1] and in the experiment listed under Homo sapiens [2] was Active. The outcome with HUVEC was inactive.
For the compound `CCOC(=O)c1cnn(CC(=O)c2ccccc2)c1NC(=O)Nc1ccc(F)cc1`, the outcome in the experiment filed under Homo sapiens [1] and in the experiment filed under Homo sapiens [3] was Active. For the same compound, the Activity in the experiment filed under Homo sapiens [2] was found to be 96%. Moreover, the result in the experiment with HUVEC was inactive.
As to `CCOC(=O)c1cnn(CC(=O)c2ccccc2)c1NC(=O)Nc1cccc(F)c1`, the outcome in the experiment filed under Homo sapiens [1] and in the experiment listed under Homo sapiens [3] was Active. Further, in the experiment listed under Homo sapiens [2], the Activity came out at 63%. In addition, the result in the experiment with HUVEC was inactive.
For the compound `CCOC(=O)c1cnn(CC(O)c2ccccc2)c1NC(=O)Nc1cccc(C(F)(F)F)c1` (stereo not given), the values for the Activity in the experiment listed under Homo sapiens [1], in the experiment listed under Homo sapiens [3] and in the experiment listed under Homo sapiens [2] were 150%, -70% and -37%, respectively. The outcome with HUVEC was inactive.
Taken in the same sequence, the figures for `NC(=O)c1cnn2c1N(C(=O)Nc1cccc(C(F)(F)F)c1)C(c1ccccc1)C2` (stereo not given) were 200 to 300%, “inactive”, “Active” and “inactive”.
Taken in the same sequence, the figures for `CCOC(=O)c1cc(NC(=O)Nc2cccc(F)c2)n(CC(O)c2ccccc2)n1` (stereo not given) were “Active”, “Active”, 51% and “inactive”.
With `CC(C)(C)c1cc(NC(=O)Nc2cccc(F)c2)n(CC(O)c2ccccc2)n1` (stereo not given), the Activity in the experiment listed under Homo sapiens [1] turned out to be 199%. The outcome in the experiment filed under Homo sapiens [3] and in the experiment filed under Homo sapiens [2] was Active. For the same compound, the result in the experiment on HUVEC was inactive.
`CCOC(=O)c1cnn(CC(C)O)c1NC(=O)Nc1cccc(C(F)(F)F)c1` (stereo not given): the result in the experiment filed under Homo sapiens [1], in the experiment filed under Homo sapiens [3] and in the experiment filed under Homo sapiens [2] was Active. Further, the outcome in the experiment with HUVEC was inactive.
In the case of `CCOC(=O)c1cc(NC(=O)Nc2cccc(C(F)(F)F)c2)n(CC(O)c2ccccc2)n1` (stereo not given), in the experiment filed under Homo sapiens [1], the Activity is -61%. The outcome in the experiment filed under Homo sapiens [3] was Active. The result in the experiment listed under Homo sapiens [2] and in the experiment with HUVEC was inactive.
As for `CCOC(=O)c1cc2n(n1)CC(c1ccccc1)N2C(=O)Nc1ccccc1F` (stereo not given), in the experiment filed under Homo sapiens [1], the result was Active. For the same compound, the result in the experiment listed under Homo sapiens [2] and in the experiment with HUVEC was inactive.
Take `CC(C)(C)c1cc2n(n1)CC(c1ccccc1)N2C(=O)Nc1cccc(F)c1` (stereo not given): the outcome in the experiment listed under Homo sapiens [1] and in the experiment filed under Homo sapiens [2] was Active. Also, in the experiment with HUVEC, the result was inactive.
As for `CCOC(=O)c1cnn(CC(=O)c2ccccc2)c1NC(=O)Nc1cccc(C(F)(F)F)c1`, the outcome in the experiment listed under Homo sapiens [1], in the experiment filed under Homo sapiens [3] and in the experiment filed under Homo sapiens [2] was Active. Further, in the experiment on HUVEC, the outcome was inactive.
Turning to `CCOC(=O)c1cc(NC(=O)Nc2ccc(F)cc2)n(CC(O)c2ccccc2)n1` (stereo not given), the Activity in the experiment listed under Homo sapiens [1] was -81%. Moreover, the result in the experiment listed under Homo sapiens [3] was Active. The result in the experiment listed under Homo sapiens [2] and with HUVEC was inactive.
Consider `CC(C)(C)c1cc(NC(=O)Nc2cccc(C(F)(F)F)c2)n(CC(O)c2ccccc2)n1` (stereo not given), for which the result in the experiment filed under Homo sapiens [1] and in the experiment listed under Homo sapiens [3] was Active. In addition, in the experiment on HUVEC, the outcome was inactive.
Regarding `CC(C)(C)c1cc(NC(=O)Nc2ccccc2F)n(CC(O)c2ccccc2)n1` (stereo not given), the Activity in the experiment listed under Homo sapiens [1] is -74%. Besides, the outcome in the experiment listed under Homo sapiens [3] was Active. For the same compound, the result in the experiment listed under Homo sapiens [2] and with HUVEC was inactive.
For `CCOC(=O)c1cc2n(n1)CC(c1ccccc1)N2C(=O)Nc1cccc(C(F)(F)F)c1` (stereo not given), the outcome in the experiment filed under Homo sapiens [1] and in the experiment listed under Homo sapiens [2] was Active. Further, in the experiment listed under Homo sapiens [3], the Activity was -75%. The result in the experiment on HUVEC was inactive.
`CCCC(O)Cn1ncc(C(=O)OCC)c1NC(=O)Nc1cccc(C(F)(F)F)c1` (stereo not given): the Activity in the experiment listed under Homo sapiens [1] is 180%; in the experiment listed under Homo sapiens [3], -59%; in the experiment filed under Homo sapiens [2], -29%. Further, in the experiment on HUVEC, the result was Active.
Consider `CCOC(=O)c1cc2n(n1)CC(c1ccccc1)N2C(=O)Nc1cccc(F)c1` (stereo not given), for which the outcome in the experiment listed under Homo sapiens [1] and in the experiment filed under Homo sapiens [2] was Active. The result in the experiment on HUVEC was inactive.
For `CCOC(=O)c1cc2n(n1)CC(c1ccccc1)N2C(=O)Nc1ccc(F)cc1` (stereo not given), the outcome in the experiment filed under Homo sapiens [1] and in the experiment listed under Homo sapiens [2] was Active. For the same compound, the result with HUVEC was inactive.
As to `CCOC(=O)c1cnn(CC(=O)c2ccccc2)c1NC(=O)Nc1ccccc1F`, the result in the experiment filed under Homo sapiens [1] was Active. Further, the outcome in the experiment listed under Homo sapiens [3], in the experiment filed under Homo sapiens [2] and in the experiment with HUVEC was inactive.
With `CCOC(=O)c1cnn(CC(O)CC)c1NC(=O)Nc1cccc(C(F)(F)F)c1` (stereo not given), the outcome in the experiment listed under Homo sapiens [1] and in the experiment listed under Homo sapiens [2] was Active. In addition, the result in the experiment listed under Homo sapiens [3] and in the experiment on HUVEC was inactive.
With `CCOC(=O)c1cnn2c1N(C(=O)Nc1cccc(C(F)(F)F)c1)C(c1ccccc1)C2` (stereo not given), the Activity is 200 to 300% in the experiment filed under Homo sapiens [1] and -26% in the experiment listed under Homo sapiens [3]. For the same compound, the outcome in the experiment filed under Homo sapiens [2] was Active. For the same compound, in the experiment on HUVEC, the outcome was inactive.
In the case of `CCOC(=O)c1cc(NC(=O)Nc2ccccc2F)n(CC(O)c2ccccc2)n1` (stereo not given), the Activity is 97% in the experiment listed under Homo sapiens [1] and -89% in the experiment listed under Homo sapiens [3]. Moreover, the outcome in the experiment filed under Homo sapiens [2] and with HUVEC was inactive.
With `O=C(c1cnn2c1N(C(=O)Nc1cccc(C(F)(F)F)c1)C(c1ccccc1)C2)N1CCCCC1` (stereo not given), the figures for the Activity in the experiment filed under Homo sapiens [1] and in the experiment filed under Homo sapiens [3] were 200 to 300% and 83%, respectively. Also, the result in the experiment filed under Homo sapiens [2] was Active. In addition, the result in the experiment on HUVEC was inactive.
For `CC(C)(C)c1cc(NC(=O)Nc2ccc(F)cc2)n(CC(O)c2ccccc2)n1` (stereo not given), in that order: -70%, -67%, -83% and “inactive”.
Consider `CC(C)(C)c1cc2n(n1)CC(c1ccccc1)N2C(=O)Nc1ccccc1F` (stereo not given), for which the result in the experiment filed under Homo sapiens [1] was Active. In addition, the result in the experiment filed under Homo sapiens [2] and with HUVEC was inactive.
For `CC(C)(C)c1cc2n(n1)CC(c1ccccc1)N2C(=O)Nc1cccc(C(F)(F)F)c1` (stereo not given), the Activity in the experiment filed under Homo sapiens [1] came to 140%. For the same compound, in the experiment listed under Homo sapiens [2], the result was Active. Also, in the experiment on HUVEC, the result was inactive.
